# MrgX1 ag: agonists of human MrgX1 receptor. MrgX1-HEK293 cells, Fluo-4 calcium fluorescence, agonist mode; stronger effect = higher value. B-score at 10 µM. AID 588627. actives 0.44% (n = 310,000);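 active = calcium response B-score plate-corrected fluorescence ratio at least 3 library SD, with starting fluorescence B-score inside 5 SD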
# Target sequence (Q96LB2 whole entry, looked up): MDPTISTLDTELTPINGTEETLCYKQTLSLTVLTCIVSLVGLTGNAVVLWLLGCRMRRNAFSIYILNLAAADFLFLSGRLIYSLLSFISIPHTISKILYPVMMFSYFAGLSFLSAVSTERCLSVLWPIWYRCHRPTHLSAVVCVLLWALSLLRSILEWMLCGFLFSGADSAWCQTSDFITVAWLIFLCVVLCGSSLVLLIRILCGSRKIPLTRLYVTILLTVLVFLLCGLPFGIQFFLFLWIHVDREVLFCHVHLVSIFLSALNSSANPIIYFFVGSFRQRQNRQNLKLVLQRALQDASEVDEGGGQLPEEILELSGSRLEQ
#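 Assay system: stable human MrgX1 HEK293 cell line. Quantity: 15,000 cells per well. Schedule: cells plated overnight, dye loaded 0.5 h 37 °C, 0.5 h room temperature. Detection: Fluo-4 NW calcium-flux fluorescence, kinetic read. Read-out basis: peak-minus-minimum fluorescence over baseline, converted to B scores. Control set: positive and negative control wells on each plate.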
# RGS4 block: inhibitors of human RGS4. B-score at 10 µM. HEK293 M3R/RGS4 inducible, Fluo-4 calcium flux; stronger effect = higher value; triggered by carbachol at its EC20. P49798. actives 0.45% (n = 310,000);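 active = B-score, a plate-corrected calcium signal, over three deviations above library mean, with baseline fluorescence within five deviations of library mean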;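 also: RGS4 expression induced by doxycycline in cells with stable M3 receptor; B-score is computed from the integrated fluorescence ratio over baseline after carbachol; higher B-score means a larger calcium signal and so more RGS4 inhibition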
# Target sequence (P49798 whole entry, looked up): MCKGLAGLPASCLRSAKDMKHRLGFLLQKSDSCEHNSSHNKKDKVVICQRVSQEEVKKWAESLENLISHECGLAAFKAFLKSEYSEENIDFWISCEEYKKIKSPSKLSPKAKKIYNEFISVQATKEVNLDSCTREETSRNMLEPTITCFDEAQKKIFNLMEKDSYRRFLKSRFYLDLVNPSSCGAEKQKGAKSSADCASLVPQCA
# RGS4 act: potentiators or activators of RGS4; HEK293 M3R/inducible RGS4, carbachol calcium flux Fluo4; stronger effect = lower value; B-score at 10 µM; actives 0.92% (n = 310,000); AID 463111;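 active = B-score of the integrated calcium signal more than 4 SD below the library mean, with starting fluorescence not abnormally high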;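 also: negative B-score means reduced calcium response which marks RGS4 activation or potentiation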
#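 Detection: kinetic calcium fluorescence imaging with Fluo4-AM dye, 2 µM / Material: HEK293 cells with stable M3R and inducible RGS4 / Schedule: recording 10 s baseline at 1 Hz, 100 s post-agonist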
# MrgX1 antagonist: human MrgX1 receptor antagonism, primary screen. actives 1.3% (n = 310,000). Q96LB2. AID 588676. B-score at 10 µM. MRGX1-HEK293 calcium flux, Fluo-4, BAM8-22 antagonism; stronger effect = lower value;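 active = calcium-response B-score plate-corrected more than 3 library SD below zero, starting fluorescence within 5 deviations, no agonist response on first addition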;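 also: peak minus trough fluorescence over baseline after final BAM8-22 challenge near maximal dose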
# MrgX1 PAM: human MrgX1 positive allosteric modulation, primary screen | Q96LB2 | MrgX1-HEK293, Fluo-4 calcium flux, FDSS; stronger effect = higher value | B-score at 10 µM | actives 0.63% (n = 310,000) | AID 588675;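 active = plate-corrected calcium response at least 3 library SD above typical, normal starting fluorescence, not activating the receptor alone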;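 also: compound read alongside a low EC10 to EC30 dose of BAM8-22 agonist; peak minus trough fluorescence over baseline measured at the second addition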
# RGS4 inh valid: RGS4 inhibitor validation; shares compounds with RGS4 block; HEK293 M3R/RGS4, carbachol calcium Fluo-4 fluorescence; carbachol added at its EC20; 0 = buffer wells, 100 = carbachol control; calcium response, % at 10 µM; actives 65% (n = 1,700); AID 492999;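 active = duplicate-averaged calcium response above the buffer-only control mean plus 5 SD of those controls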;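 also: integrated fluorescence ratio F max minus min over baseline F0; higher response in RGS4-induced cells means RGS4 inhibition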
# M3R Ca ctr: counter-screen for RGS4 inhibitors: effect in non-induced cells | activity (percent), % at 10 µM | HEK293 M3R non-induced, carbachol calcium Fluo-4; submaximal (EC20) carbachol stimulus; buffer wells 0%, carbachol control wells 100% | shares compounds with RGS4 block | actives 20% (n = 1,900) | AID 493000; call rule not given here;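 also: RGS4 induction absent so cells express M3R without RGS4; higher means more calcium signal and flags a non-specific hit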
# RGS4 inh ctr2: second counter-screen for RGS4 inhibitors: non-induced cells without carbachol; shares compounds with RGS4 block; actives 22% (n = 1,900); calcium response (agonist-mode artifact), % at 10 µM; HEK293 M3R/RGS4 non-induced, Fluo-4 calcium, no carbachol; normalised: buffer wells 0%, carbachol wells 100%;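 active = duplicate-averaged calcium rise in uninduced cells above buffer wells' mean plus 5 SD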
# * = called active by the depositor; i = inactive; · = no result given. This is a sample that favours compounds with a hit; in the whole collection about 3.5% have one here.
SMILES,MrgX1 ag,RGS4 block,RGS4 act,MrgX1 antagonist,MrgX1 PAM,RGS4 inh valid,M3R Ca ctr,RGS4 inh ctr2
O=C(/C=C/NNC(=O)c1ccc(Cl)cc1)c1ccccc1,i,6.1*,i,i,i,i,i,i
CC(C)C(=O)Nc1ccc2c(c1)nc(CCN1CCN(c3ccccn3)CC1)n2C,i,i,i,i,i,·,·,·
Cc1ccc(N(Cc2cc3ccc(C)cc3[nH]c2=O)C(=O)c2cccs2)cc1,i,i,i,i,i,·,·,·
COc1ccc(C(C(=O)NC2CCCCC2)N(C(=O)Cc2c[nH]c3ccccc23)c2ccccc2C)cc1OC (stereo not given),i,i,i,i,i,i,i,i
Cc1ccc2nc(NNC(=O)c3ccc(S(=O)(=O)N4CCc5ccccc5C4)cc3)sc2c1,i,i,i,i,i,·,i,i
CC1CCCC(NC(=O)Nc2cccs2)C1C (stereo not given),i,i,i,i,i,·,·,·
Cn1cccc1C(=O)OCC(=O)N1c2ccccc2NC(=O)C1(C)C,i,5.2*,i,i,i,6.5%*,i,i
COC(=O)c1nc2cc3c(cc2c(C)c1C(=O)OC)OCO3,i,i,i,i,i,·,·,·
COc1cc(NC(=O)CN(C)CCOc2ccccc2)c(C)cc1[N+](=O)[O-],i,i,i,i,i,·,·,·
CCCCn1c(N)c(N(CCOC)C(=O)c2ccc(C)c(S(=O)(=O)N3CCCCC3)c2)c(=O)[nH]c1=O,i,i,i,i,i,·,·,·
Cn1ncc(S(=O)(=O)Cc2ccccc2)c(Cl)c1=O,i,26*,i,i,i,42%*,i,i
O=C(CN1C(=O)S/C(=C/C=C/c2ccccc2)C1=O)Nc1ccc(C(=O)O)cc1,i,4.7*,i,i,i,7.0%*,i,i
COc1ccc(C2CC2/C(C)=N/OC(=O)C2CC2)cc1 (stereo not given),i,i,i,i,i,·,·,·
CCOC(=O)C1=C(c2ccccc2)NC(N)=NC1c1ccc(OCc2ccc(Cl)cc2)c(OC)c1 (stereo not given),i,8.9*,i,i,i,32%*,i,34%*
COc1ccc(C2C(C#N)=C(N)Oc3cc(O)ccc32)cc1C (stereo not given),i,i,i,i,i,·,31%*,21%*
O=C1NC(c2ccccc2)=C(c2nc3ccccc3s2)C(c2ccccc2)N1 (stereo not given),i,i,i,i,i,·,30%*,26%*
COc1ccccc1C1CCN(c2cc(O)ccc2[N+](=O)[O-])CC1,i,i,i,i,i,·,·,·
CCOC(=O)/C(C#N)=C/c1cn(CCC(=O)O)nc1-c1cccc(Cl)c1,i,4.7*,i,i,i,i,i,i
CCn1c(SCC(=O)OC2CCCCC2)nc2ccccc2c1=O,i,5.5*,i,i,i,14%*,i,i
CCC(C)NS(=O)(=O)c1ccc(S(=O)(=O)N(CC(=O)Nc2ccccc2)CC2CCCO2)cc1 (stereo not given),i,i,i,i,i,·,·,·
O=C(O)c1ccc2c(=O)n3c(nc2c1)/C(=C/c1ccc(Cl)c(Cl)c1)CC3,i,16*,i,i,i,30%*,i,i
CCOC(=O)/C(=C/c1ccc(OC(=O)c2ccccc2)cc1)C(C)=O,i,i,i,i,i,·,i,8.5%*
COc1ccc(OC)c(C2CC(c3c(-c4ccccc4)c4cc(Cl)ccc4[nH]c3=O)=NN2S(C)(=O)=O)c1 (stereo not given),i,i,i,i,i,·,49%*,36%*
CC1(C)CC(=O)C(C(C#Cc2ccccc2)C2=C(O)CC(C)(C)CC2=O)=C(O)C1,i,8*,i,i,i,44%*,i,22%*
Cc1ccc(CNC(=O)C2CCC(=O)N(CCc3ccc(Cl)cc3)C2)s1 (stereo not given),i,i,i,i,i,·,·,·
SMILES,MrgX1 ag,RGS4 block,RGS4 act,MrgX1 antagonist,MrgX1 PAM,RGS4 inh valid,M3R Ca ctr,RGS4 inh ctr2
CC(C)CN(C(=O)c1ccco1)c1nc2ccccc2s1,i,i,i,i,i,·,·,·
O=C(CC1C(=O)NCCN1C(=O)Nc1ccccc1)Nc1cc(Cl)ccc1Cl (stereo not given),i,i,i,i,i,·,·,·
COc1ccc(NC(=O)CC2C(=O)NCCN2C(=O)Nc2ccc(C(F)(F)F)cc2)cc1 (stereo not given),i,8.8*,i,i,i,20%*,29%*,i
O=C(CSc1nc2ccccc2[nH]1)Nc1nc(-c2ccc(Br)cc2)cs1,i,6.6*,i,i,i,6.0%*,i,i
Cc1onc(-c2ccccc2)c1NC(=O)N(CCC#N)Cc1ccccc1,i,6.3*,i,i,i,i,i,i
O=C(CCc1ccccc1)NCc1ccc(F)cc1,i,i,i,i,i,·,·,·
Cc1cc(/C=C2\SC(=S)N(Cc3ccco3)C2=O)c(C)n1-c1cccnc1,·,i,i,·,·,·,·,·
O=C(/C=C/c1ccc(F)cc1)Nc1ccc(S(=O)(=O)Nc2ncccn2)cc1,i,i,i,i,i,i,i,29%*
CCN1C(=O)N[C@@H](c2cccs2)C(C(C)=O)=C1C,i,i,i,i,i,·,·,·
COc1cc(C2C(C#N)=C(N)Oc3cc(O)ccc32)cc2c1OCO2 (stereo not given),i,12*,i,i,i,29%*,i,i
COc1ccccc1CNC(=O)CCS(=O)(=O)c1ccc2c(c1)CCN2C(C)=O,i,i,i,i,i,·,·,·
CCn1c(CSc2nc3ccccc3s2)nc2ccccc21,i,i,i,i,i,·,·,·
O=C(CSc1nc2ccccc2c(=O)n1CCCN1CCOCC1)NC12CC3CC(CC(C3)C1)C2,i,i,i,i,i,·,·,·
O=C1CCCC(=O)C1CS(=O)(=O)c1ccccc1,i,i,i,i,i,·,·,·
